The apparent Kd is a dissociation constant that holds for the conditions of the assay.

We go through 36 sequences from the EternaBench riboswitch data.

The data set relates to MS2 coat protein. Nature of the data set: apparent Kd, MS2 coat protein; higher = weaker binding; RNA-MaP array; FMN 200 µM where present. A digest of the protocol: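 On Illumina sequencing-chip clusters, designs were transcribed by stalled E. coli RNA polymerase and titrated with SNAP-549-labelled MS2 coat protein (0.7 or 1.5 nM, doubling to 3 µM), without and then with constant ligand, in 100 mM Tris-HCl pH 7.5, 80 mM KCl, 4 mM MgCl2, BSA, DTT, yeast tRNA and Tween-20. Apparent Kd is the median of filtered per-cluster curve fits to green signal normalised to red-channel RNA signal and control-cluster median Fmax.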

The mark [1] stands for this setting: designed as: ON switch for flavin mononucleotide, no ligand.
The mark [2] stands for this setting: ligand present: flavin mononucleotide, designed as: ON switch for flavin mononucleotide.
Where [3] appears, read: designed as: OFF switch for flavin mononucleotide, no ligand.
[4] abbreviates: ligand present: flavin mononucleotide, designed as: OFF switch for flavin mononucleotide.

With “GCGUUCUUGUAGAAGGUACAUGAAAUCUAUUUUUAACACAUGAAACAUGAGGAUCACCCAUGUUGUAAGGAUAUACAUGAACGC”, the “apparent Kd” value under setting [1] was found to be 7.26 nM and the “apparent Kd” value under setting [2] was 6.09 nM.
On the same counts, the results for “CUUAUAAUUGAAGGAUAUCUAUAUCCAACAUGAGGAUCACCCAUGUUGAGGAUCACCCAUGUAAAGGAGAAGGUUAAUUAUAAG” are 104 nM and 22.7 nM.
As for “CUUUUGUGAGGAUAUCAGUAGUAAAAAAAUAAAAUUACUACUGAGAAGGCACAUGAGGAUCACCCAUGUUCCUU”, the “apparent Kd” value is, setting by setting: under setting [3], 26.8 nM; under setting [4], 31.6 nM.
Regarding “UUGGUCAGUCAGAAGGCUACAUUACAUGAGGAUCACCCAUGUCAAAAGUAGAGGAUAUGAAGUUCGCCAUGGUAAGAGCCUGUC”, the “apparent Kd” value reads like this: under setting [1], 34.7 nM; under setting [2], 6.26 nM.
On to “UUGUUGUAUGUAGGAUAUGCAUAUUAUUAUUAUGCAGAAGGACAUGAGGAUCACCCAUGUAUGUUAUUAUUAUAUGUUAUGUGU”, for which the “apparent Kd” value is, setting by setting: under setting [3], 39.9 nM; under setting [4], 63.1 nM.
“AUGCUUUAUGUAGGAUAUGCAUACGGUACGUAUGCAGAAGGACAUGAGGAUCACCCAUGUAAAUUAUUAUUACAUAUCAUACAU”: under setting [4], the “apparent Kd” value amounted to 44 nM.
For “UUUUUGUCAGGAUAUCGUUAAUUUAAUUGUUUGUAUUAGUUCGAGAAGGGACAUGAGGAUCACCCAUGUAUUUU”, the “apparent Kd” value was 41.1 nM under setting [3] and 103 nM under setting [4].
“AUCCGGCGUGUAGGAUAUGGAAAAGAUAAGGAUCCAGAAGGACAUGAGGAUCACCCAUGUACAUGUAAACAGUCAUCACCGGAA”: the “apparent Kd” value runs as follows: under setting [3], 35.3 nM; under setting [4], 50.9 nM.
As for “GUUAGUUAAGGAUAUACUGGGAGCUGCGGCGUCUCGCCGCAACAUGAGGAUCACCCAUGUAGAAGGUGACCAUU”, the “apparent Kd” value is, setting by setting: under setting [3], 320 nM; under setting [4], 229 nM.
Consider “UGUCGGAGCAGAGGAUAUUACAUGAGGAUCACCCAUGUAUGAACCAAUAGGUGGAAACAGCAAUGUAAGAAGGCUGCUCCGACA”, for which the “apparent Kd” value by setting is: under setting [3], 178 nM; under setting [4], 481 nM.
Consider “UCGUAUACACAAGGAUAUCAAUGGUUUGUAGAUCCUACAUGAGGAUCACCCAUGUUUUUAUAUUGUGAGAAGGUGUAGUGUCUU”, for which the “apparent Kd” value by setting is: under setting [1], 620 nM; under setting [2], 564 nM.
Regarding “UAGCUUGACGCAGGAUAUCCAGGGCUGAGAUGAGGAGAAGGGCGCCAAACAUGAGGAUCACCCAUGUAUUAUGCAGGGUCCUCA”, the “apparent Kd” value under setting [3] was 336 nM and the “apparent Kd” value under setting [4] was determined as 315 nM.
In the case of “AGUGUCAUCGAGAAGGCCUCAUGGACAUGAGGAUCACCCAUGUAAAAUGGGAGGAUAUCGAUGAUACAGCUACGUUUCGUAGCA”, the “apparent Kd” value amounted to 226 nM under setting [1] and 69.7 nM under setting [2].
Regarding “AAAAAGUCAGGAUAUGUGAAAAAAAAAAAAAAAAAAAAAAAACAGAAGGGACAUGAGGAUCACCCAUGUAAAAA”, the “apparent Kd” value by setting is: under setting [3], 54.1 nM; under setting [4], 62.3 nM.
The matching figures for “GGUACUCAAAGAGUACCAAUACGAACAUGAGGAUCACCCAUGUAGGAUAUGCUACUCAAAGAGUAGCAGAAGGACAUGUGAAAU”: 71.5 nM and 380 nM.
The matching figures for “GUUUCGUGAGGAUAUGUGGCUUCGAUCGUGCGAAGAAGGCUACAGAAGGCACAUGAGGAUCACCCAUGUUCCUC”: 85.7 nM and 592 nM.
The matching figures for “AACCGACAUGAGGAUCACCCAUGUAAGGAUAUCCACGGACAACGCCAUAGUUGCCGGCGGAGAAGGUGCGUGGU”: 26 nM and 46 nM.
For the sequence “GGUGGACAUGAGGAUCACCCAUGUGAGGAUAUCGGCUGGCUAGCGGCGGAUGGCUUCUCGAGAAGGCGCAUAGU”, the “apparent Kd” value was found to be 80.2 nM under setting [3] and 67.5 nM under setting [4].
On the same counts, the results for “ACUAGAUGAGGAUAUGCAUGUUUUCGUGUUCUUCUAGAUUAACAUGAGGAUCACCCAUGUAGAAGGCGUCAAUU” are 41.5 nM and 132 nM.
As for “AGACUGAAGCAAGGAUAUUGUAAGGUUAUCGUACAAGAAGGUGCUGUUUAUGUCUCUUAACAUGAGGAUCACCCAUGUUUUAAA”, the “apparent Kd” value came to 19.7 nM under setting [1] and 21.8 nM under setting [2].
“UUUUUUGUUGUGAGGAUAUCGUUGUGGAUGUGGAUCGAGAAGGCACAUGAGGAUCACCCAUGUUUGUUGUGGUU”: the “apparent Kd” value under setting [3] was determined as 102 nM and the “apparent Kd” value under setting [4] was determined as 158 nM.
With “GUCAUCGUAUGAGGAUAUGGCACCGAAACGGUGCCAGAAGGCAUGUCAAUAGACAUGAGGAUCACCCAUGUGUUAUCGAUGGCA”, the “apparent Kd” value was determined as 116 nM under setting [1] and 13.2 nM under setting [2].
Take “GAAUAGUUGAGAGGAUAUGUAUUAUUGUAGGAUACAGAAGGUUUUAACAUGAGGAUCACCCAUGUAGGACUAUAUAUGUGAAUA”: the “apparent Kd” value by setting is: under setting [1], 15.2 nM; under setting [2], 13.2 nM.
As for “AUGCUUAUCGAAGGAUAUGGUUACAUGAGGAUCACCCAUGUUAUGCUUGGUUACUUGUUUAGUUUCCAGAAGGUCGAUUAGUUG”, the “apparent Kd” value was 71 nM under setting [3] and 172 nM under setting [4].
As for “CACAUGGUUACAGGAUAUGUUAGGUUGCUGUUUAUUGGAUAUUAAAUUAUUACAGAAGGGUAAUACAUGAGGAUCACCCAUGUG”, the “apparent Kd” value is 129 nM under setting [1] and 29.4 nM under setting [2].
Turning to “AAGCUGGUAGGAUAUACUAGGGCGAUUAAUACGCCGAUAGUACAUGAGGAUCACCCAUGUAGAAGGGCCAGAAA”, the “apparent Kd” value worked out at 27.5 nM under setting [3] and 22.1 nM under setting [4].
On the same counts, the results for “GUCAGUGUGGUAGGAUAUCGAAACGGUCAGUUACGAGAAGGGCUACAUGAGGAUCACCCAUGUAUCCAAGAUCGGCUUACAGCA” are 5.87 nM and 5.92 nM.
On the same counts, the results for “AUCAGCUCGUCAGGAUAUACGUCACUACGUCAGCAGUGUGGUAAGAUCACAUGAGGAUCACCCAUGUAGAAGGGACGAGCUGAU” are 21.4 nM and 201 nM.
Consider “AUGUUGAGCAGUGUAUUAAUAAAACAUGAGGAUCACCCAUGUAGAAGGCACGAGCUGAUCGCUCGUGAGGAUAUACAUCACUGC”, for which the “apparent Kd” value reads like this: under setting [3], 5.15 nM; under setting [4], 5.9 nM.
For the sequence “UGUAACUAGUAAGGAUAUACUAUUGAUUUAAUAGUAGAAGGUACAGUCUUUUGUAUAUCAUGUUUACAUGAGGAUCACCCAUGU”, the “apparent Kd” value stood at 10.4 nM under setting [1] and 7.77 nM under setting [2].
As to “AGAGAUGACGAAGGAUAUGGAUACAUGAGGAUCACCCAUGUUUAUUUAGUGAUUUUGUAUGAAUACCAGAAGGUCGAAUAAAAG”, the “apparent Kd” value reads like this: under setting [3], 125 nM; under setting [4], 342 nM.
The matching figures for “GGAUGACAAAGUCAUCCAAUACGAACAUGAGGAUCACCCAUGUAGGAUAUGCAACUCAAAGAGUUGCAGAAGGACAUGUGUCUU”: 28.9 nM and 128 nM.
With “GGAGGGACAGCAGGAUAUGAGUGGGACGCACUGUGUACGCGGGUGUGGAUGUCAGAAGGGCUGACAUGAGGAUCACCCAUGUAA”, the “apparent Kd” value under setting [1] was 114 nM and the “apparent Kd” value under setting [2] was 55.4 nM.
Take “CCAACUGGAGGAUAUGCAGCGGCGGUCUCUUGGUUUGCAUUACAUGAGGAUCACCCAUGUAGAAGGCCGGUUGU”: the “apparent Kd” value reads like this: under setting [3], 117 nM; under setting [4], 201 nM.
The matching figures for “GAAGUUUCCUGAGGAUAUACAUGAGGAUCACCCAUGUAAUGCUUGACUUCAGUAGAAGGCGGGAAACGAAAUUUCGGUGAUCAG”: 353 nM and 140 nM.
For “UCGGCGCGAGGAUAUACGUUUGCGCUUUUUCGUUUUUGCGUACAUGAGGAUCACCCAUGUAGAAGGCGCGCCGC”, the “apparent Kd” value came out at 15.6 nM under setting [3] and 23 nM under setting [4].
